The values that follow come from PMC4184708 (Pharmacology Research & Perspectives, 2014).

SMILES strings stand for the structures.

The nature of data set [1]: Pharmacokinetics of vigabatrin after iv or oral administration to rats. Type of data set: in vivo, male Sprague–Dawley rats.
Data set [2] in a line: Pharmacokinetics of acetaminophen. The conditions noted are these: rats. Type of data set: in vivo, male Sprague–Dawley rats.
Data set [3] can be described thus: Acetaminophen deconvolution profiles and rate of gastric emptying. Format: in vivo, male Sprague–Dawley rats. The conditions noted are these: rats, deconvolution profile, after 30 min.
A short description of data set [4]: Paracellular flux: A–B transport of [14C]-mannitol across Caco-2 cell monolayers. Type of data set: in vitro ADME. To be noted: human. Background: Caco-2 monolayers are a common model of the intestinal barrier.
For data set [5], the system named is Caco-2 cell monolayers. Briefly: Transepithelial apical to basolateral. The conditions noted are these: Caco-2 monolayers, NaCl-reduced HBSS versus HBSS. Type of data set: in vitro ADME, human. The gist of the method:
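Caco-2 cells (passages 10–18) were seeded at 8.9·10^4 cells cm−2 on 1.12 cm2 polycarbonate inserts (0.4 μm) and run 20 days post seeding, with TEER monitored. 1.0 mmol/L test compound was applied apically, alone or with amino acid or dipeptide inhibitors (35.0–152.5 mmol/L) in NaCl-reduced HBSS (mannitol to 270–310 mOsmol L−1), or with low fat infant formula 150 mg mL−1 in water. Controls were in HBSS and NaCl-reduced HBSS.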

The nature of data set [6]: Absorption rate constant. Type of data set: in vivo, male Sprague–Dawley rats. The conditions noted are these: rats.
Data set [7] relates to Caco-2 cells. Briefly: Apical vigabatrin uptake in Caco-2 cells. Type of data set: in vitro ADME, human. The gist of the method: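 Caco-2 cells (passages 10–18) were seeded at 8.9·10^4 cells cm−2 in 24-well plates and used 6 days post seeding. Low fat infant formula: 150 mg mL−1 was incubated 15 min at 37°C, centrifuged 15 min at 18000g and 4°C, and the supernatant was re-spun to remove lipids. Uptake rate is in nmol min−1 cm−2; n = 3–4.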

Setting [8] is: oral coadministration with 120 mg kg^−1 acetaminophen.
Where [9] appears, read: rats, vigabatrin 1.0 mg kg^−1 PO, formulation 1, dietary component none.
Where [10] appears, read: rats, vigabatrin 1.0 mg kg^−1 PO, formulation 5, with Sar 200 mg kg^−1.
The mark [11] stands for this setting: rats, vigabatrin 1.0 mg kg^−1 PO, formulation 6, with BCH 200 mg kg^−1.
Where [12] appears, read: rats, vigabatrin 10 mg kg^−1 PO, formulation 7, dietary component none.
Where [13] appears, read: rats, vigabatrin 10 mg kg^−1 PO, formulation 10, with Sar 200 mg kg^−1.

Take `NC1(C(=O)O)CC2CCC1C2` (stereo not drawn) [BCH, 2-amino-2-norbornanecarboxylic acid]: the “effect on the pharmacokinetic parameters of vigabatrin absorption” value in data set [1] (rats, oral administration of 1.0 mg kg^−1 vigabatrin) is “did not significantly alter”.

`CNCC(=O)O` [Sar, sarcosine]: in data set [2] (setting [8]), the “effect on Cmax of acetaminophen” value is listed as “did not alter” and the “effect on tmax of acetaminophen” value was “did not alter”. For the same compound, in data set [1] (rats, oral coadministration with 1.0 and 10.0 mg kg^−1 vigabatrin), the “effect on tmax of vigabatrin” value was “significant prolonging effect”. The “effect on Cmax of vigabatrin” value in data set [1] (rats, oral coadministration with vigabatrin) was “significantly decreased”.

Usually AUC(0-inf) stands for total exposure, with the tail of the curve extrapolated. Lower therefore signals less exposure. `CC(=O)Nc1ccc(O)cc1` [acetaminophen] showed an AUC(0-inf) in data set [2] (male, Sprague-Dawley, rat, plasma, iv, 120 mg/kg, AUC0–∞, acetaminophen 120 mg kg^−1 iv, formulation 00, dietary component none) of 155000 ± 4000 ng·h/mL. This compound also showed a k el in data set [2] (male, Sprague-Dawley, rat, plasma, iv, 120 mg/kg, ke, acetaminophen 120 mg kg^−1 iv, formulation 00, dietary component none) of 0.000306 s⁻¹. This compound displayed a Fabs in data set [2] (acetaminophen 120 mg kg^−1 iv, formulation 00, dietary component none) of 100 ± 3%. In addition, the “cumulative fraction of acetaminophen absorbed” value in data set [3] is recorded as “about 90%”.

A word on the Papp: it is the rate of passage across a membrane or cell layer, normalised by area and donor concentration. Take `OC[C@@H](O)[C@@H](O)[C@H](O)[C@H](O)CO` [mannitol, D-[1-^14C]-mannitol]: the Papp in data set [4] came out at 0.16 ×10⁻⁶ cm/s.

As a reminder, the Cmax is the peak of the concentration-time curve. What is called Tmax is the time at which the peak concentration occurs. Turning to `C=CC(N)CCC(=O)O` (stereo not drawn) [vigabatrin], the “transport of vigabatrin in the apical to basolateral direction” value in data set [5] is “unaffected”. Moreover, the clearance in data set [1] (male, Sprague-Dawley, rat, plasma, iv, 1 mg/kg) was 7.1 mL/min/kg. In data set [1] (male, Sprague-Dawley, rat, plasma, po, 10 mg/kg, AUC0–∞, rats, vigabatrin 10 mg kg^−1 PO, formulation 7, dietary component none), this compound returned a total exposure AUC(0-inf) of 17800 ± 808 ng·h/mL. In data set [1] (male, Sprague-Dawley, rat, plasma, po, 10 mg/kg, Cmax, rats, vigabatrin 10 mg kg^−1 PO, formulation 7, dietary component none), this compound registered a Cmax of 13600 ± 953 ng/mL. The same compound gave a k el in data set [1] (male, Sprague-Dawley, rat, plasma, po, 10 mg/kg, ke, rats, vigabatrin 10 mg kg^−1 PO, formulation 7, dietary component none) of 0.000194 s⁻¹. Also, the Tmax in data set [1] (male, Sprague-Dawley, rat, plasma, po, 10 mg/kg, tmax, median [Q1, Q3], rats, vigabatrin 10 mg kg^−1 PO, formulation 7, dietary component none) stood at 19.8 min. In addition, in data set [1] (rats, oral administration of 1.0 or 10.0 mg kg^−1 vigabatrin), the “time of maximal plasma concentration (Cmax) after oral administration” value lay in the range of 0.25 to 0.33 h. Besides, the CL was determined as 9.68 ± 0.5 mL/min/kg in data set [1] (setting [9]); 9.53 ± 0.383 mL/min/kg in data set [1] (setting [10]); 9.13 ± 0.333 mL/min/kg in data set [1] (setting [11]); 9.45 ± 0.4 mL/min/kg in data set [1] (setting [12]); 10.6 ± 0.533 mL/min/kg in data set [1] (setting [13]). Moreover, the Fabs is recorded as 72 ± 4% in data set [1] (setting [9]); 73 ± 3% in data set [1] (setting [10]); 76 ± 3% in data set [1] (setting [11]); 100% in data set [1] (rats, vigabatrin 1.0 mg kg^−1 iv, formulation 0, dietary component none); 74 ± 3% in data set [1] (setting [12]); 66 ± 3% in data set [1] (setting [13]). Moreover, the ka worked out at 5.2 ± 0.3 in data set [6] (vigabatrin 1 mg kg^−1, DC fitted to eq. 9, with Low fat milk); 5.3 ± 0.9 in data set [6] (vigabatrin 1 mg kg^−1, DC fitted to eq. 9, with Milk); 2.9 ± 0.2 in data set [6] (vigabatrin 1 mg kg^−1, DC fitted to eq. 9, with Sar); 2.6 ± 0.1 in data set [6] (vigabatrin 1 mg kg^−1, PC fitted to eq. 10, with Low fat milk); 2.8 ± 0.3 in data set [6] (vigabatrin 1 mg kg^−1, PC fitted to eq. 10, with Milk); 1.6 ± 0.1 in data set [6] (vigabatrin 1 mg kg^−1, PC fitted to eq. 10, with Sar). The ka in data set [6] (vigabatrin 1 mg kg^−1, deconvolution curve (DC) fitted to eq. 9, Control) is given as 7.9 ± 1.9; in data set [6] (vigabatrin 10 mg kg^−1, DC fitted to eq. 9, with Low fat milk), 5.0 ± 0.3; in data set [6] (vigabatrin 10 mg kg^−1, DC fitted to eq. 9, with Milk), 4.1 ± 0.5; in data set [6] (vigabatrin 10 mg kg^−1, DC fitted to eq. 9, with Sar), 3.2 ± 0.2; in data set [6] (vigabatrin 10 mg kg^−1, PC fitted to eq. 10, with Low fat milk), 2.6 ± 0.1; in data set [6] (vigabatrin 10 mg kg^−1, PC fitted to eq. 10, with Milk), 2.6 ± 0.3. The ka in data set [6] (vigabatrin 10 mg kg^−1, PC fitted to eq. 10, with Sar) is given as 1.7 ± 0.1; in data set [6] (vigabatrin 10 mg kg^−1, deconvolution curve (DC) fitted to eq. 9, Control) it was 8.1 ± 2.3. Further, the “apical vigabatrin uptake rate” value is given as 1.01 ± 0.11 nmol min^−1 cm^−2 in data set [7] (apical pH 6.0, control); 0.48 ± 0.07 nmol min^−1 cm^−2 in data set [7] (apical pH 6.0, in the presence of Gly-Gly); 0.53 ± 0.09 nmol min^−1 cm^−2 in data set [7] (apical pH 6.0, in the presence of low fat infant formula); 0.31 ± 0.04 nmol min^−1 cm^−2 in data set [7] (apical pH 7.4, control); 0.25 ± 0.03 nmol min^−1 cm^−2 in data set [7] (apical pH 7.4, in the presence of Gly-Gly); 0.28 ± 0.06 nmol min^−1 cm^−2 in data set [7] (apical pH 7.4, in the presence of low fat infant formula).
